ChEMBL document CHEMBL3085688, “Thiazole-aminopiperidine hybrid analogues: design and synthesis of novel Mycobacterium tuberculosis GyrB inhibitors” (Eur J Med Chem, 2013)
In brackets after ≈: the same amount, converted by molar mass. Activity calls are given as the source filed them. The calls are words filed in the database; no cut-off is given here.

How the values were obtained:
[1] = system: Mycobacterium tuberculosis; assay: Antimycobacterial activity against Mycobacterium tuberculosis H37Rv after 7 days by MABA assay; assay type: functional; settings: 168 h
Procedure, shortened: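 M. tuberculosis H37Rv in 7H9-S medium with OADC, adjusted to McFarland No. 1 and diluted 1:20 for inoculum. Drugs were diluted in 7H9-S at four-fold the highest final concentration, then serially two-fold diluted in plates alongside drug-free growth and sterile controls. Alamar blue microplate read-out.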

[2] = Cytotoxicity against mouse RAW264.7 cells at 50 uM after 72 hrs by MTT assay; assay type: cell-based; settings: read-out: INH
Procedure, shortened: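 RAW 264.7 cells were exposed to compounds for 72 h. Viability was scored by cellular MTT conversion to formazan.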

DNA gyrase subunit B = DNA gyrase subunit B (Mycobacterium smegmatis, UniProt P0C559); assay: Inhibition of Mycobacterium smegmatis GyrB ATPase activity expressed in Escherichia coli BL21 (DE3) after 2 hrs; parameters: species or system Mycolicibacterium smegmatis
DNA gyrase subunit B, sequence (P0C559 whole entry): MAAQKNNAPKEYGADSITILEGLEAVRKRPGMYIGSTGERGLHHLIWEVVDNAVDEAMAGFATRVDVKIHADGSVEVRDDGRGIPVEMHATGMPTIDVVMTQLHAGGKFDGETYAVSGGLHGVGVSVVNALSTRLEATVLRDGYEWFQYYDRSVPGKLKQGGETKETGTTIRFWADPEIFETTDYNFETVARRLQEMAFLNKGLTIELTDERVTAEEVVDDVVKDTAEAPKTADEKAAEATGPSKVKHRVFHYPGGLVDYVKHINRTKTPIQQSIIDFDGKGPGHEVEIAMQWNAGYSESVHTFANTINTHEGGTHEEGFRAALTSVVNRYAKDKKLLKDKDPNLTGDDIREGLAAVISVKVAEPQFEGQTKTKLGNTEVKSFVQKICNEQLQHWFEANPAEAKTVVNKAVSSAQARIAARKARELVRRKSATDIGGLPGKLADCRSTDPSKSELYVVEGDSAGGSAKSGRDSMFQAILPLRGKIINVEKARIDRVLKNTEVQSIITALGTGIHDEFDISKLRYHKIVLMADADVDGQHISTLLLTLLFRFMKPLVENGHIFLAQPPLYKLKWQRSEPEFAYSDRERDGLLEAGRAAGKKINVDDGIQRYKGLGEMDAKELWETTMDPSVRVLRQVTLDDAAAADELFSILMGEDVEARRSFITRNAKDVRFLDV

Staphylococcus aureus = assay: Inhibition of Staphylococcus aureus GyrB
Escherichia coli = assay: Inhibition of Escherichia coli DNA gyrase
[3] = molecular target: DNA gyrase subunit A/DNA gyrase subunit B (Mycobacterium tuberculosis (strain ATCC 25618 / H37Rv), UniProt P9WG45+P9WG47); assay: Inhibition of Mycobacterium tuberculosis DNA gyrase super coiling activity of relaxed pBR322 using ethidium bromide staining by agarose gel electrophoresis
DNA gyrase subunit A/DNA gyrase subunit B, sequence (P9WG45 whole entry): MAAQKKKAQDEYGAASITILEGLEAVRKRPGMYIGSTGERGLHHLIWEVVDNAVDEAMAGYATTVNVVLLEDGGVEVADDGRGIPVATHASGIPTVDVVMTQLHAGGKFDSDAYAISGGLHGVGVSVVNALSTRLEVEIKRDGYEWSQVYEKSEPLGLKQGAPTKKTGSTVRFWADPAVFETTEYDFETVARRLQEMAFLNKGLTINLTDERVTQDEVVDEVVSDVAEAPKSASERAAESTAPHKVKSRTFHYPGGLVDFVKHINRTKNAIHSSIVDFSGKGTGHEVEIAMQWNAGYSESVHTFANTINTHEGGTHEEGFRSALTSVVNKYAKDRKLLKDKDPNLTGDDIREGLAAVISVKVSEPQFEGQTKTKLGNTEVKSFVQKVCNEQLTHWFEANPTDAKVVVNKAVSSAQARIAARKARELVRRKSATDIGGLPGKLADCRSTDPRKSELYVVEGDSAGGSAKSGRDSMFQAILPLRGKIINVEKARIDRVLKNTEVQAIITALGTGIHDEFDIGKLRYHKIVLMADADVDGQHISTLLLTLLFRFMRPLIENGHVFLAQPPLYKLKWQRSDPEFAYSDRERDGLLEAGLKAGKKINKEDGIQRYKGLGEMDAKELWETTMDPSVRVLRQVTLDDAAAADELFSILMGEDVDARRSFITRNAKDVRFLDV
DNA gyrase subunit A/DNA gyrase subunit B, sequence (P9WG47 whole entry): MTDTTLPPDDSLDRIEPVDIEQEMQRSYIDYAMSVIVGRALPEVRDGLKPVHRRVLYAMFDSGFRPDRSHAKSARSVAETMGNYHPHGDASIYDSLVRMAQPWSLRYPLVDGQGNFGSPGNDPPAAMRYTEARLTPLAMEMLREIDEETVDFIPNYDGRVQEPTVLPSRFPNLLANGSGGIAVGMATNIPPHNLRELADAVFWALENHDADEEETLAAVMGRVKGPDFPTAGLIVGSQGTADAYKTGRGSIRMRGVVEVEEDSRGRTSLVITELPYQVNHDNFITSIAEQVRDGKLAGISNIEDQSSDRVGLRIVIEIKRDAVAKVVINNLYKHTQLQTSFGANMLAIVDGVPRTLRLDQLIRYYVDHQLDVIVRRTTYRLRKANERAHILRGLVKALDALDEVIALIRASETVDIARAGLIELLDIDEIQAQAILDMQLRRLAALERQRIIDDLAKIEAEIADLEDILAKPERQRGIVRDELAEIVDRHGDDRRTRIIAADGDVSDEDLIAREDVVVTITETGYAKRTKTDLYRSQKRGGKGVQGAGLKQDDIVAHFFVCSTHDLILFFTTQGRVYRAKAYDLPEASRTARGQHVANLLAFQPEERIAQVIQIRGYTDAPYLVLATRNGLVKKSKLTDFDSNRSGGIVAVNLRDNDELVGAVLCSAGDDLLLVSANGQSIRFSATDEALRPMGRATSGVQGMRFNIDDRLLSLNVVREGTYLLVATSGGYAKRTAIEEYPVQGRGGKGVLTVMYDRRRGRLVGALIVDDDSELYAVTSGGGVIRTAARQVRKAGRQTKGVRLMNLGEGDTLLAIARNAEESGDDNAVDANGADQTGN

| SMILES | MIC [1] [µM] | cytotoxicity at 72 h, 50 µM [2] [%] | IC50 (DNA gyrase subunit B) [µM] | inhibition (Staphylococcus aureus) | inhibition (Escherichia coli) | IC50 [3] [µM] |
| --- | --- | --- | --- | --- | --- | --- |
| CCOC(=O)c1sc(-c2ccccc2)nc1N1CCC(NCc2ccc(Cl)c(Cl)c2)CC1 | > 102 | 18.1 | – | – | – | – |
| CCOC(=O)c1sc(-c2ccccn2)nc1N1CCC(NCc2ccc(OCc3ccccc3)cc2)CC1 | 47.3 (≈ 25 µg/mL) | 12.8 | – | – | – | – |
| CCOC(=O)c1sc(-c2ccncc2)nc1N1CCC(NCc2ccc(OCc3ccccc3)cc2)CC1 | 47.3 (≈ 25 µg/mL) | 8.04 | – | – | – | – |
| CCOC(=O)c1sc(-c2ccccn2)nc1N1CCC(NCc2ccc(Cl)c(Cl)c2)CC1 | > 102 | 30.1 | – | – | – | – |
| CCOC(=O)c1sc(-c2ccncc2)nc1N1CCC(NCc2ccccc2)CC1 | 59.2 (≈ 25 µg/mL) | 10.8 | – | – | – | – |
| CCOC(=O)c1sc(-c2ccncc2)nc1N1CCC(NCc2cccc(C(F)(F)F)c2)CC1 | 51 (≈ 25 µg/mL) | 14.3 | – | – | – | – |
| CCOC(=O)c1sc(-c2ccccc2)nc1N1CCC(NCc2ccc(OCc3ccccc3)cc2)CC1 | 47.4 (≈ 25 µg/mL) | 18.4 | – | – | – | – |
| CCOC(=O)c1sc(-c2ccccc2)nc1N1CCC(NCc2ccc(C(F)(F)F)cc2)CC1 | 102 (≈ 50 µg/mL) | 22.7 | – | – | – | – |
| CCOC(=O)c1sc(-c2ccncc2)nc1N1CCC(NCc2ccc(Cl)c(Cl)c2)CC1 | 102 (≈ 50 µg/mL) | 32.2 | – | – | – | – |
| CCOC(=O)c1sc(-c2ccccn2)nc1N1CCC(NCc2cccc(C(F)(F)F)c2)CC1 | 25.5 (≈ 12.5 µg/mL) | 19.2 | 29.1 | inactive | – | – |
| CCOC(=O)c1sc(-c2ccncc2)nc1N1CCC(NCc2ccc(C(F)(F)F)cc2)CC1 | 102 (≈ 50 µg/mL) | 18.1 | – | – | – | – |
| CCOC(=O)c1sc(-c2ccccn2)nc1N1CCC(NCc2ccc(OC)cc2)CC1 | 55.2 (≈ 25 µg/mL) | 4.62 | – | – | – | – |
| CCOC(=O)c1sc(-c2ccncc2)nc1N1CCC(NCc2ccc(OC)cc2)CC1 | 110 (≈ 50 µg/mL) | 16.1 | – | – | – | – |
| CCOC(=O)c1sc(-c2ccccc2)nc1N1CCC(NCc2cccc(C(F)(F)F)c2)CC1 | 102 (≈ 50 µg/mL) | 28.1 | 26.9 | inactive | – | – |
| CCOC(=O)c1sc(-c2ccccn2)nc1N1CCC(NCc2ccc(C(F)(F)F)cc2)CC1 | 51 (≈ 25 µg/mL) | 14.6 | – | – | – | – |
| CCOC(=O)c1sc(-c2ccccn2)nc1N1CCC(NCc2ccc(F)cc2)CC1 | 28.4 (≈ 12.5 µg/mL) | 12.6 | – | – | – | – |
| CCOC(=O)c1sc(-c2ccccc2)nc1N1CCC(NCc2ccc(Cl)cc2Cl)CC1 | 51 (≈ 25 µg/mL) | 9.43 | – | – | – | – |
| CO[C@@H]1[C@@H](OC(N)=O)[C@@H](O)[C@H](Oc2ccc3c(O)c(NC(=O)c4ccc(O)c(CC=C(C)C)c4)c(=O)oc3c2C)OC1(C)C [NOVOBIOCIN] | > 200 | – | – | inactive | inactive | – |
| CCOC(=O)c1sc(-c2ccncc2)nc1N1CCC(NCc2ccc(Cl)cc2Cl)CC1 | 25.4 (≈ 12.5 µg/mL) | 18.4 | 27.1 | inactive | – | – |
| CCOC(=O)c1sc(-c2ccncc2)nc1N1CCC(NCc2ccc(F)cc2)CC1 | 56.8 (≈ 25 µg/mL) | 17.4 | – | – | – | – |
| CCOC(=O)c1sc(-c2ccccc2)nc1N1CCC(NCc2ccc(F)cc2)CC1 | 28.4 (≈ 12.5 µg/mL) | 6.23 | 24 | inactive | inactive | 27.1 |
| CCOC(=O)c1sc(-c2ccccc2)nc1N1CCC(NCc2ccccc2)CC1 | 119 (≈ 50 µg/mL) | 11.7 | – | – | – | – |
| CCOC(=O)c1sc(-c2ccccn2)nc1N1CCC(NCc2ccc(Cl)cc2Cl)CC1 | 50.9 (≈ 25 µg/mL) | 18.6 | – | – | – | – |
| CCOC(=O)c1sc(-c2ccccn2)nc1N1CCC(NCc2ccccc2)CC1 | 59.2 (≈ 25 µg/mL) | 14.6 | – | – | – | – |
| CCOC(=O)c1sc(-c2ccccc2)nc1N1CCC(NCc2ccc(OC)cc2)CC1 | > 111 | 8.4 | – | – | – | – |
